# Screening data as filed in PubChem BioAssay.
# Shown are actives, neighbours in structure and some others; about 3.5% of the full set was active somewhere.
# MrgX1 antag: blocks BAM8-22 activation of human MrgX1 receptor | AID 588676 | hit rate 1.3% among 310,000 | MRGX1-HEK293 calcium flux, Fluo-4, BAM8-22 antagonism; active compounds read low | Q96LB2 | B-score at 10 µM;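 active = calcium-response B-score plate-corrected more than 3 library SD below zero, starting fluorescence within 5 deviations, no agonist response on first addition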;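 also: peak minus trough fluorescence over baseline after final BAM8-22 challenge near maximal dose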
# Target sequence (Q96LB2 whole entry, looked up): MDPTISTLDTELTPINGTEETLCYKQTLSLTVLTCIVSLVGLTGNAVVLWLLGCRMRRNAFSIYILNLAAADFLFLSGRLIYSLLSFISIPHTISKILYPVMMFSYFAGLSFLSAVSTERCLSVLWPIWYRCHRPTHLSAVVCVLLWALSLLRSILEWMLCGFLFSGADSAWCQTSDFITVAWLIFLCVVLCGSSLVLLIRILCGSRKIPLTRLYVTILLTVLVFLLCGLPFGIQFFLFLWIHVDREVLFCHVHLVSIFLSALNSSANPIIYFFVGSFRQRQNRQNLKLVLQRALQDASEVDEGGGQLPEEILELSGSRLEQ
# MrgX1 PAM: allosterically activates human MrgX1 receptor signaling. Q96LB2. MrgX1-HEK293, Fluo-4 calcium flux, FDSS; active compounds read high. B-score at 10 µM. hit rate 0.63% among 310,000. AID 588675;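 active = plate-corrected calcium response at least 3 library SD above typical, normal starting fluorescence, not activating the receptor alone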;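 also: compound read alongside a low EC10 to EC30 dose of BAM8-22 agonist; peak minus trough fluorescence over baseline measured at the second addition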
# RGS4 block: human RGS4 inhibition; hit rate 0.45% among 310,000; B-score at 10 µM; HEK293 M3R/RGS4 inducible, Fluo-4 calcium flux; active compounds read high; triggered by carbachol at its EC20;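 active = B-score, a plate-corrected calcium signal, over three deviations above library mean, with baseline fluorescence within five deviations of library mean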;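 also: RGS4 expression induced by doxycycline in cells with stable M3 receptor; B-score is computed from the integrated fluorescence ratio over baseline after carbachol; higher B-score means a larger calcium signal and so more RGS4 inhibition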
# Target sequence (P49798 whole entry, looked up): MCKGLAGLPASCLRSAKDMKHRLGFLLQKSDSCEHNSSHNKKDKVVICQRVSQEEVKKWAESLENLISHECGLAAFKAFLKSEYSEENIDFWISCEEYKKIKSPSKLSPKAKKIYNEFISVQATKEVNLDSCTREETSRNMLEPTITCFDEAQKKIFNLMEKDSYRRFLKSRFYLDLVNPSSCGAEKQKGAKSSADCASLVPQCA
# RGS4 pot: potentiators or activators of RGS4. HEK293 M3R/inducible RGS4, carbachol calcium flux Fluo4; active compounds read low. B-score at 10 µM. hit rate 0.92% among 310,000;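 active = B-score of the integrated calcium signal more than 4 SD below the library mean, with starting fluorescence not abnormally high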;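 also: negative B-score means reduced calcium response which marks RGS4 activation or potentiation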
#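 System – HEK293 FlpIn-TREx cells, stable M3R, doxycycline-inducible RGS4 · Reagent – ECmax carbachol challenge · Times – compound preincubation 20 min at room temperature before agonist · Technique – Fluo4 fluorescence kinetic imaging of calcium · Measure – B score of integrated Fluo4 ratio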
# MrgX1 agonist: human MrgX1 receptor agonism, primary screen; MrgX1-HEK293 cells, Fluo-4 calcium fluorescence, agonist mode; active compounds read high; hit rate 0.44% among 310,000; B-score at 10 µM;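 active = calcium response B-score plate-corrected fluorescence ratio at least 3 library SD, with starting fluorescence B-score inside 5 SD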
#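 Test system: HEK293 cells stably expressing human MrgX1 receptor; amount: 15,000 cells per well; doses: compound delivered in addition one of three; times: overnight plating before 1 h dye loading; detection: Fluo-4 NW calcium-flux fluorescence, kinetic read; read-out basis: B-scored fluorescence response ratio; controls: positive and negative controls per plate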
# RGS4 block valid: validation of RGS4 inhibitors. shares compounds with RGS4 block. HEK293 M3R/RGS4, carbachol calcium Fluo-4 fluorescence; carbachol added at its EC20; 0 = buffer wells, 100 = carbachol control. calcium response, % at 10 µM. hit rate 65% among 1,700. AID 492999;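 active = duplicate-averaged calcium response above the buffer-only control mean plus 5 SD of those controls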;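 also: integrated fluorescence ratio F max minus min over baseline F0; higher response in RGS4-induced cells means RGS4 inhibition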
# M3R Ca ctr: non-induced cell nonspecific activity of RGS4 inhibitors; activity (percent), % at 10 µM; hit rate 20% among 1,900; shares compounds with RGS4 block; HEK293 M3R non-induced, carbachol calcium Fluo-4; submaximal (EC20) carbachol stimulus; buffer wells 0%, carbachol control wells 100%; call rule not given here;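 also: RGS4 induction absent so cells express M3R without RGS4; higher means more calcium signal and flags a non-specific hit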
# RGS4 inh ctr2: signal in non-induced cells without carbachol, RGS4 inhibitor counter-screen | HEK293 M3R/RGS4 non-induced, Fluo-4 calcium, no carbachol; normalised: buffer wells 0%, carbachol wells 100% | AID 493001 | hit rate 22% among 1,900 | calcium response (agonist-mode artifact), % at 10 µM | shares compounds with RGS4 block;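 active = duplicate-averaged calcium rise in uninduced cells above buffer wells' mean plus 5 SD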
# * marks the source's active call; other numbers are inactive results; i = inactive; . = no result shown.
SMILES,MrgX1 antag,MrgX1 PAM,RGS4 block,RGS4 pot,MrgX1 agonist,RGS4 block valid,M3R Ca ctr,RGS4 inh ctr2
Cc1nc2sc3c(c2c(=O)n1/N=C/c1cccnc1)CCCC3,i,i,i,i,i,.,.,.
O=C(Cc1ccccc1)Nc1cccc(N2C(=O)C=CC2=O)c1,i,i,7.5*,i,i,12%*,i,42%*
CSc1cccc(N=C2C(=O)Nc3ccccc32)c1,i,i,16*,i,32*,24%*,i,7.5%*
COc1ccc(C2=NN(CN3C(=O)C(=O)c4ccccc43)C(c3ccc(Br)cc3)C2)cc1 (centres undefined),i,i,11*,i,i,38%*,42%*,i
CCOC(=O)[C@@H]1[C@H]2COc3ccccc3[C@H]2N2C(=O)N(c3ccc(C(F)(F)F)cc3)C(=O)[C@]12C,i,i,i,i,i,i,i,i
c1ccc(CNc2ncnc3c2cnn3-c2ccccc2)cc1,i,i,i,i,i,.,.,.
CCCSc1ccc(C(=O)Nc2ccc(F)cc2F)cn1,i,i,i,i,i,.,.,.
O=C1CC(c2ccccc2)CC(O)=C1C=NCc1ccc(Cl)c(Cl)c1 (centres undefined),i,i,i,i,i,.,.,.
CC(=O)C1=C(O)C(=O)N(c2cc(C(C)(C)C)on2)C1c1ccc(Br)cc1 (centres undefined),i,i,7.8*,i,i,44%*,30%*,i
O=C(CN(Cc1ccccc1)S(=O)(=O)c1ccccc1)N/N=C/c1ccc2c(c1)OCO2,i,i,i,i,i,.,i,i
CC(=O)Nc1cccc(NC(=O)CSc2ncc(C(=O)Nc3ccc(F)cc3)c(=O)n2C)c1,i,i,i,i,i,i,i,i
CC1=NN(c2ccc(C)c(C)c2)C(=O)C1C(c1cccc(O)c1)C1C(=O)N(c2ccc(C)c(C)c2)N=C1C (centres undefined),i,i,15*,i,i,14%*,i,i
O=C(NCC1OCCCN1S(=O)(=O)c1ccc(F)cc1)C(=O)NC1CCCC1 (centres undefined),i,i,i,i,i,i,i,i
Cc1cc(C)c2sc(NNC(=O)c3ccc(S(=O)(=O)N4CCc5ccccc5C4)cc3)nc2c1,i,i,i,i,i,.,i,i
COC(=O)c1ccc(C)c(NC(=O)Cc2ccc([N+](=O)[O-])cc2)c1,i,i,i,i,i,.,.,.
O=C(Nc1ccc(S(=O)(=O)NC2=NCCCCC2)cc1)c1ccc(C(F)(F)F)cc1,i,i,i,i,i,.,.,.
COc1ccc(CNC(=O)C(=O)NCC2OCCN2S(=O)(=O)c2ccc(OC)cc2)cc1 (centres undefined),i,i,i,i,i,.,.,.
C/C(=N\NC(=O)c1ccccn1)C12CC3CC(CC(C3)C1)C2,i,i,i,i,i,.,.,.
CSCCC(NS(=O)(=O)c1ccc(C)cc1)C(=O)NC1CCCCC1 (centres undefined),i,i,i,i,i,i,i,i
CC1CN(C(=O)C(C)N2CCN(c3ccccc3Cl)CC2)CC(C)O1 (centres undefined),i,i,i,i,i,.,.,.
Cn1ncc2c(N3CCN(c4ccc(Cl)c(Cl)c4)CC3)ncnc21,i,i,5.7*,i,i,9.5%*,i,i
CC1(C)CC(=O)C(N=Nc2ccc(Br)cc2)=C(O)C1,i,i,i,i,i,.,.,.
O=C(CSc1nnc(SCc2ccccc2)s1)N/N=C/c1c[nH]c2ccccc12,.,.,i,i,.,i,i,i
Cc1ccc(-c2c(C(=O)N/N=C/c3ccc(OC(C)C)cc3)nnn2-c2nonc2N)cc1,i,i,9*,i,i,28%*,43%*,i
CC(=O)N1N=C(c2c(-c3ccccc3)c3cc(Br)ccc3[nH]c2=O)CC1c1ccco1 (centres undefined),i,i,7.5*,i,i,20%*,i,i
SMILES,MrgX1 antag,MrgX1 PAM,RGS4 block,RGS4 pot,MrgX1 agonist,RGS4 block valid,M3R Ca ctr,RGS4 inh ctr2
CCN1CCN(C(=O)CN2C(=O)c3ccccc3S2(=O)=O)CC1,i,i,i,i,i,.,.,.
COc1ccc(/C=C/C(=O)Nc2cccc(F)c2)cc1S(=O)(=O)N1CCOCC1,i,i,i,i,i,.,.,.
O=c1cc(CN2CC(O)Cc3ccc4ccccc4c32)nc2sccn12 (centres undefined),i,i,6*,i,i,20%*,i,i
O=C(Nc1ccc(F)cc1)C1CC(=O)n2cnnc2N1 (centres undefined),i,i,i,i,i,.,.,.
Cc1cnc(NC(=O)CCNC(=O)c2ccccc2Cl)s1,i,i,i,i,i,.,.,.
CCC(C)Sc1nc2c(c(=O)n1C)SC(C)C2 (centres undefined),i,i,i,i,i,.,.,.
O=c1[nH][nH]c(-c2ccccc2)c1C=Nc1ccc(C(F)(F)F)cc1,i,i,i,i,i,.,.,.
Cc1cccc(NC(=O)N2CCN(Cc3ccccc3)CC2)c1,i,i,i,i,i,.,.,.
CC(=O)C1=C(C)OC(N)=C(C#N)C1c1cccc([N+](=O)[O-])c1 (centres undefined),i,i,7.2*,i,i,i,i,i
Cc1ccc(C(C2=C(O)CC(C)(C)CC2=O)C2C(=O)CC(C)(C)CC2=O)s1 (centres undefined),i,i,14*,i,i,35%*,44%*,i
COc1ccccc1OCC(=O)OCC(=O)Nc1sccc1C(N)=O,i,i,i,i,i,.,.,.
O=C(NNC(=S)NC(=O)c1ccccc1[N+](=O)[O-])c1ccccc1,i,i,i,i,i,.,.,.
CC1=C(CO)C(=O)OC([C@@H](C)C2CC[C@H]3C4C[C@H]5O[C@]56[C@@H](O)C=CC(=O)[C@]6(C)C4CC[C@]23C)C1 (some centres undefined),i,i,13*,i,i,32%*,i,i
CCOC(=O)COc1c(Cl)cc(C2NC(=S)NC(c3ccccc3)=C2C(C)=O)cc1OC (centres undefined),i,i,i,i,i,.,.,.
Cc1cccc(NC(=S)NNC(=O)c2ccc(Br)o2)c1,i,i,i,i,i,.,.,.
